Measurements: ChEMBL document CHEMBL4308872, “Dose dependent actions of LCL521 on acid ceramidase and key sphingolipid metabolites” (2018)
Calls of active or inactive are those of the source. The calls are words filed in the database; no cut-off is given here.

Legend:
[1] = target: T1, Acid ceramidase (Homo sapiens) (UniProt Q13510); experiment: Inhibition of ACDase in human MCF7 cells assessed as down regulation of dihydrosphingosine at 10 uM after 1 hr by LC-MS/MS analysis; type: cell-based
T1 sequence (whole entry): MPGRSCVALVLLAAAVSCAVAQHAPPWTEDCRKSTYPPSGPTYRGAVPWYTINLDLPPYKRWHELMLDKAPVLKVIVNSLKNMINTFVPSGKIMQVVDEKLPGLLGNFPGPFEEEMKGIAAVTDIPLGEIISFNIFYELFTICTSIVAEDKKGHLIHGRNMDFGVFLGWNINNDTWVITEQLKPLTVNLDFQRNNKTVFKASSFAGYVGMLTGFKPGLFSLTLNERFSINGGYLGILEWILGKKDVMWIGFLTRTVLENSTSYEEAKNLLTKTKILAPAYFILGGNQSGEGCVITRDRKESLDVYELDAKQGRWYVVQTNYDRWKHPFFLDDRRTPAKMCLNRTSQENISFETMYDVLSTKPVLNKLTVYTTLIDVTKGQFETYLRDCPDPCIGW

[2] = target: T1, Acid ceramidase (Homo sapiens); experiment: Inhibition of ACDase in human MCF7 cells assessed as upregulation of dihydroceramide at 10 uM after 1 hr by LC-MS/MS analysis; type: cell-based
MCF7 [3] = experiment: Down regulation of alpha-ACDase protein expression in human MCF7 cells at >2.5 uM after 1 hr by Western blot analysis; type: functional, cell-based
Method in brief: (§1)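 MCF7 cells seeded overnight (1×10^6 per 100 mm dish) were exposed to vehicle or 10 μM LCL521 for 1, 2, 5, 8, 15 and 24h, or to 0.1–10 μM for 1h. α- and precursor (P-)ACDase detected by western blot; actin monitored loading and transfer.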

MCF7 [4] = experiment: Down regulation of alpha-ACDase protein expression in human MCF7 cells up to 1 uM after 1 hr by Western blot analysis; type: functional, cell-based
Method in brief: (§2)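 MCF7 cells (RPMI 1640, 10% FBS, 37°C, 5% CO2; 1×10^6 seeded in 100 mm dishes overnight) exposed to vehicle or LCL521, 0.1–10 μM for 1h, or 1 μM for 0.25–10h. α-ACDase detected by western blot, with actin as the loading/transfer control.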

MCF7 [5] = experiment: Down regulation of alpha-ACDase protein expression in human MCF7 cells at 1 uM after 1 hr by Western blot analysis; type: functional, cell-based; method in brief: as §2
MCF7 [6] = experiment: Down regulation of alpha-ACDase protein expression in human MCF7 cells at 10 uM after 1 hr by Western blot analysis; type: functional, cell-based; method in brief: as §1
[7] = target: T1, Acid ceramidase (Homo sapiens); experiment: Inhibition of ACDase in human MCF7 cells assessed as down regulation of sphingosine at 1 uM after 10 hrs by LC-MS/MS analysis; type: cell-based
Method in brief: (§3)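 MCF7 cells received vehicle or 1 μM LCL521 for 10h. Lipids were extracted from cell pellets, and Cer, Sph and S1P were quantified by LC-MS/MS as pmol/nmol lipid phosphate, expressed as % control; means ± st dev of 5 replicates.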

[8] = target: T1, Acid ceramidase (Homo sapiens); experiment: Inhibition of ACDase in human MCF7 cells assessed as down regulation of sphingosine 1-phosphate at 1 uM after 10 hrs by LC-MS/MS analysis; type: cell-based; method in brief: as §3
MCF7 [9] = experiment: Down regulation of alpha-ACDase expression in human MCF7 cells at 1 uM after 10 hrs by Western blot analysis; type: functional, cell-based
MCF7 [10] = experiment: Down regulation of alpha-ACDase expression in human MCF7 cells at 10 uM after 2 to 24 hrs by Western blot analysis; type: functional, cell-based; method in brief: as §1
MCF7 [11] = experiment: Down regulation of alpha-ACDase expression in human MCF7 cells at 10 uM after 8 hrs by Western blot analysis; type: functional, cell-based; method in brief: as §1
MCF7 [12] = experiment: Down regulation of p-ACDase expression in human MCF7 cells at 10 uM after 8 hrs by Western blot analysis; type: functional, cell-based; method in brief: as §1
[13] = target: T1, Acid ceramidase (Homo sapiens); experiment: Inhibition of ACDase in human MCF7 cells assessed as down regulation of sphingosine at 10 uM after 2 hrs by LC-MS/MS analysis; type: cell-based
Method in brief: (§4)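 Exposure of MCF7 cells to vehicle or 10 μM LCL521 for 0.25–24h. Cer, Sph and S1P measured by LC-MS/MS in pellet lipid extracts, normalized to lipid phosphate, given as % control; means ± st dev of 4 replicates.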

[14] = target: T1, Acid ceramidase (Homo sapiens); experiment: Inhibition of ACDase in human MCF7 cells assessed as upregulation of ceramide at 10 uM after 2 hrs by LC-MS/MS analysis; type: cell-based; method in brief: as §4
[15] = target: T1, Acid ceramidase (Homo sapiens); experiment: Inhibition of ACDase in human MCF7 cells assessed as down regulation of sphingosine at 10 uM after 24 hrs by LC-MS/MS analysis; type: cell-based; method in brief: as §4
[16] = target: T1, Acid ceramidase (Homo sapiens); experiment: Inhibition of ACDase in human MCF7 cells assessed as down regulation of sphingosine 1-phosphate at 10 uM after 24 hrs by LC-MS/MS analysis; type: cell-based; method in brief: as §4
[17] = target: T1, Acid ceramidase (Homo sapiens); experiment: Inhibition of ACDase in human MCF7 cells assessed as upregulation of C14-ceramide species at 10 uM after 1 hr by LC-MS/MS analysis; type: cell-based
Method in brief: (§5)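 MCF7 cells treated 1h with vehicle or 10 μM LCL521. Chain-length ceramide species and Sph in pellet lipid extracts quantified by LC-MS/MS per nmol lipid phosphate; means ± st dev of 6 replicates, t-test against control.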

[18] = target: T1, Acid ceramidase (Homo sapiens); experiment: Inhibition of ACDase in human MCF7 cells assessed as upregulation of C16-ceramide species at 10 uM after 1 hr by LC-MS/MS analysis; type: cell-based; method in brief: as §5
[19] = target: T1, Acid ceramidase (Homo sapiens); experiment: Inhibition of ACDase in human MCF7 cells assessed as upregulation of ceramide at 10 uM after 8 to 24 hrs by LC-MS/MS analysis; type: cell-based; method in brief: as §4
[20] = target: T1, Acid ceramidase (Homo sapiens); experiment: Inhibition of ACDase in human MCF7 cells assessed as upregulation of dihydroceramide species at 10 uM after 8 to 24 hrs by LC-MS/MS analysis; type: cell-based
Method in brief: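 Over 8 and 24h, MCF7 cells received vehicle or 10 μM LCL521. Cn-dhCer species and dhSph quantified by LC-MS/MS in extracted lipids, normalized to lipid phosphate; means ± st dev of 4 replicates.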

[21] = target: T1, Acid ceramidase (Homo sapiens); experiment: Inhibition of ACDase in human MCF7 cells assessed as upregulation of dihydroceramide species at 10 uM treated for 24 hrs after 1 hr treatment with myriocin by LC-MS/MS analysis; type: cell-based
Method in brief: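 MCF7 cells pretreated 1h with 100nM myriocin, then combined with vehicle or 10 μM LCL521 for 24h. Cn-dhCer quantified by LC-MS/MS per nmol lipid phosphate; triplicates.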

[22] = target: T2, Sphingolipid delta(4)-desaturase DES1 (Homo sapiens) (UniProt O15121); experiment: Inhibition of dihydroceramide desaturase in human MCF7 cells assessed as decrease in remaining activity at 5 to 10 uM after 24 hrs; type: cell-based
T2 sequence (whole entry): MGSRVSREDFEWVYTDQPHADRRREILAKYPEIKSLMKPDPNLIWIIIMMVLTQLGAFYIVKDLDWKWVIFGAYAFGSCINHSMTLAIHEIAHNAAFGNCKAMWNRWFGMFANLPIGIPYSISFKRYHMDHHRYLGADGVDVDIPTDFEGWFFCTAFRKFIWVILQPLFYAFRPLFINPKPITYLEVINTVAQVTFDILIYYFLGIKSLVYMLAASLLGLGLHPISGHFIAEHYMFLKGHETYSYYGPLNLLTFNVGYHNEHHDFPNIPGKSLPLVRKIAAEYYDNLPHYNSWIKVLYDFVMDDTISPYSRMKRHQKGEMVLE
Method in brief: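 Intact MCF7 cells (3×10^6 seeded in 150 mm dishes overnight) treated with vehicle or LCL521 for 24h. Cells were then pelleted and dihydroceramide desaturase activity assayed by a prior method. Means ± st dev of triplicates versus 0 μM.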

MCF7 [23] = experiment: Down regulation of alpha-ACDase expression in human MCF7 cells at 10 uM after 24 hrs in presence of cyclohexamide by Western blot analysis; type: functional, cell-based
Method in brief: (§6)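 MCF7 cells pretreated 1h with vehicle or 40 μM cycloheximide, then given vehicle or 10 μM LCL521 alone or combined for 1, 8 and 24h. P- and α-ACDase detected by western blot against actin.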

MCF7 [24] = experiment: Down regulation of p-ACDase expression in human MCF7 cells at 10 uM after 24 hrs in presence of cyclohexamide by Western blot analysis; type: functional, cell-based; method in brief: as §6
[25] = target: T1, Acid ceramidase (Homo sapiens); experiment: Inhibition of ACDase in human MCF7 cells assessed as down regulation of sphingosine at 10 uM after 1 to 24 hrs by LC-MS/MS analysis; type: cell-based; method in brief: as §4
MCF7 [26] = experiment: Down regulation of p-ACDase expression in human MCF7 cells assessed as p-ACDase expression at 10 uM measured at 24 hrs by Western blot analysis; type: functional; method in brief: as §1
[27] = target: T1, Acid ceramidase (Homo sapiens); experiment: Inhibition of ACDase in human MCF7 cells assessed as upregulation of dhC16-Cer species at 10 uM after 1 hr by LC-MS/MS analysis; type: cell-based
UMSCC14A = experiment: Down regulation of ACDase protein expression in human UMSCC14A cells at 5 to 10 uM after 5 hrs by Western blot analysis; type: functional, cell-based
Method in brief: (§7)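 Cell lines SCC14A (mouth squamous carcinoma) and PPC-1 (prostate cancer) given a single treatment of LCL521; ACDase protein detected by western blot.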

PPC-1 = experiment: Down regulation of ACDase protein expression in human PPC1 cells at 5 to 10 uM after 5 hrs by Western blot analysis; type: functional, cell-based; method in brief: as §7
MCF7 [28] = experiment: Down regulation of alpha-ACDase protein expression in human MCF7 cells at 10 uM treated for 5 hrs after pretreatment with 4 uM CA-074me for 30 mins by Western blot analysis; type: functional, cell-based
Method in brief: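 MCF7 cells pretreated with a cathepsin B inhibitor, then exposed to 10 μM LCL521. α-ACDase protein assessed by western blot.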

CCCCCCCCCCCCCC(=O)N[C@H](COC(=O)CN(C)C)[C@H](OC(=O)CN(C)C)c1ccc([N+](=O)[O-])cc1.Cl.Cl
inhibition [1]: Active | inhibition [2]: Active | Activity (MCF7 [3]): Dose-dependent effect | Activity (MCF7 [4]): inactive | Activity (MCF7 [5]): inactive | Activity (MCF7 [6]): Active | inhibition [7]: inactive | inhibition [8]: inactive | inhibition (MCF7 [9]): inactive | Activity (MCF7 [10]): Active | Activity (MCF7 [11]): Active | Activity (MCF7 [12]): Active | inhibition [13]: Active | inhibition [14]: Active | inhibition [15]: inactive | inhibition [16]: Active | inhibition [17]: Active | inhibition [18]: Active | inhibition [19]: Active | inhibition [20]: Active | inhibition [21]: inactive | inhibition [22]: Active | Activity (MCF7 [23]): Active | Activity (MCF7 [24]): Active | inhibition [25]: Active | Activity (MCF7 [26]): >70% | inhibition [27]: Active | Activity (UMSCC14A): Active | Activity (PPC-1): Active | Activity (MCF7 [28]): inactive
